We go through one molecule from ChEMBL document CHEMBL1153806, “Preclinical efficacy of a carboxylesterase 2-activated prodrug of doxazolidine” (J Med Chem, 2009).

Each structure is given as a SMILES string. Calls of active or inactive are those of the source. The rule behind the calls is not given here.

Data set [1] is described as follows: Cytotoxicity against human NCI-H1435 cells expressing CES2 gene after 5 to 6 days by MTT assay. The format is functional. The method, boiled down: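 MTT growth assay: 2000–4000 viable cells plated, left overnight at 37 °C in 5% CO₂, then exposed to a range of drug concentrations for 5–6 days. MTT added at 0.4 mg/mL final for 4 h, and formazan dissolved in 0.2 N HCl in 75% isopropanol. Absorbance normalized to vehicle control and IC₅₀ obtained from the curves.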

For data set [2], the system named is HepG2. The data set is described as follows: Cytotoxicity against human HepG2 cells expressing CES2 gene expressing CES2 gene after 5 to 6 days by MTT assay. The format is functional. On the technique in general: Formazan colour is commonly taken as a measure of viable cells.
The subject of data set [3] is HepG2. The data set is described as follows: Antitumor activity against human HepG2 cells expressing CES2 gene xenografted in NOD/SCID mouse assessed as inhibition of tumor growth at 4 to 5 mg/kg, iv administered on day 7, 14 and 21 after tumor implantation. Format: functional, organism-based. The method, boiled down:
(§1)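 NOD/SCID females, 4–6 weeks old, each given ~1.5 × 10⁷ N-Hep G2 cells s.c. in the left flank; 10 mice/group. Dosed i.v. by tail vein on days 7, 14 and 21, in mg/kg Dox-equivalent, from DMSO diluted into D5W (5% DMSO/95% D5W), 100 µL/mouse. Vehicle-only controls. The 3 mg/kg group was redosed at 5 mg/kg on days 45 and 52. Tumor volume (π × short diameter² × long diameter/6) measured weekly.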
Background: A xenograft is tissue or cells of one species grown in another, often human tumour cells in immunodeficient mice.

Data set [4] deals with HepG2. In words: Antitumor activity against human HepG2 cells expressing CES2 gene xenografted in pentyl PABC-doxazolidine-treated NOD/SCID mouse assessed as slowing of large, rapidly growing tumor growth at 5 mg/kg, iv administered on day 52 after tumor implantation. Format: functional, organism-based. Further details: dose 5 mg/kg. The method, boiled down:
as §1

Data set [5] relates to Mus musculus. The data set is described as follows: Toxicity in NOD/SCID mouse xenografted with human HepG2 cells expressing CES2 gene assessed as survival at 4 mg/kg, iv administered on day 7, 14 and 21 after tumor implantation. The format is organism-based. Further details: dose 4 mg/kg, route intravenous. The settings on record: in vivo. The procedure, abridged:
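Female NOD/SCID mice, 4–6 weeks old, 10 per group. About 1.5 × 10⁷ N-Hep G2 cells were injected s.c. into the left flank. Tail-vein i.v. dosing (mg/kg Dox-equivalent weight) was given on days 7, 14 and 21. Vehicle was 5% DMSO/95% D5W, and controls received vehicle only. Body weight was measured weekly over the first 5 weeks. Survival was followed to study end.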

For data set [6], the system named is Mus musculus. The data set is described as follows: Toxicity in NOD/SCID mouse xenografted with human HepG2 cells expressing CES2 gene at 3 mg/kg, iv administered on day 7, 14 and 21 after tumor implantation. Further details: dose 3 mg/kg, route intravenous. The settings on record: in vivo. Format: organism-based.
Data set [7] is described as follows: Toxicity in pentyl PABC-doxazolidine-treated NOD/SCID mouse xenografted with human HepG2 cells expressing CES2 gene assessed as mortality rate at 5 mg/kg, iv administered on day 45 after tumor implantation. The format is organism-based. Set-up: dose 5 mg/kg, route intravenous. The settings on record: in vivo, read-out: Activity. The method, boiled down: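 NOD/SCID females carried s.c. left-flank N-Hep G2 xenografts (about 1.5 × 10⁷ cells). They first received i.v. 3 mg/kg Dox-equivalent on days 7, 14 and 21. The same group was then redosed i.v. at 5 mg/kg on days 45 and 52 in 5% DMSO/95% D5W. There were 10 mice per group. Deaths were counted to the end of the study.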

The subject of data set [8] is Mus musculus. In words: Toxicity in NOD/SCID mouse xenografted with human HepG2 cells expressing CES2 gene assessed as body weight change at 3 mg/kg, iv administered on day 7, 14 and 21 after tumor implantation. The settings on record: in vivo. Further details: dose 3 mg/kg, route intravenous. The format is organism-based. The procedure, abridged:
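Same NOD/SCID N-Hep G2 flank xenograft model: i.v. tail-vein dosing on days 7, 14 and 21 in 5% DMSO/95% D5W, doses in Dox-equivalent mg/kg, 10 mice/group, vehicle controls. Body weight recorded weekly and followed over the first 5 weeks.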

Data set [9] has as its system NCI-H1435. In words: Antitumor activity against human NCI-H1435 cells expressing CES2 gene xenografted in pentyl PABC-doxazolidine-pretreated athymic nude mouse assessed as inhibition of tumor growth at 3 to 4 mg/kg, iv administered on day 56 after tumor implantation. The format is functional, organism-based. The method, boiled down: (§2)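 Athymic nude females, 4–6 weeks old, given ~2 × 10⁶ H1435 cells s.c. in the left flank on day 0; 10 mice/group. I.v. tail-vein doses (Dox-equivalent mg/kg) in 5% DMSO/95% D5W on days 7, 14 and 21, with all groups retreated on days 56, 63 and 70; vehicle controls. Caliper volume π × short² × long/6. Cube roots analysed with day-7 size as baseline covariate, by period.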

The subject of data set [10] is Mus musculus. The data set is described as follows: Toxicity in athymic nude mouse xenografted with human NCI-H1435 cells expressing CES2 gene at 3 to 4 mg/kg, iv administered on day 7, 14 and 21 after tumor implantation. The format is organism-based. Further details: dose 3-4 mg/kg, route intravenous. The conditions noted are these: in vivo.
Data set [11] deals with Mus musculus. In words: Toxicity in NOD/SCID mouse xenografted with human HepG2 cells expressing CES2 gene assessed as occurrence of diarrhea at 3 mg/kg, iv administered on day 7, 14 and 21 after tumor implantation. The format is organism-based. Set-up: dose 3 mg/kg, route intravenous. The settings on record: in vivo.
The test system of data set [12] is NCI-H1435. In words: Antitumor activity against human NCI-H1435 cells expressing CES2 gene xenografted in athymic nude mouse assessed as slowing of tumor growth at 4 mg/kg, iv administered as three weekly infusion from day 21 to 56 after tumor implantation. The format is functional, organism-based. Set-up: dose 4 mg/kg. The method, boiled down: as §2
Data set [13] has as its system Mus musculus. In words: Toxicity in athymic nude mouse xenografted with human NCI-H1435 cells expressing CES2 gene assessed as occurrence of fatty liver administered with six iv injection of 4 mg/kg by hematoxylin/eosin staining-based microscopy. The format is organism-based. Further details: dose 4 mg/kg, route intravenous. The conditions noted are these: in vivo. The method, boiled down: (§3)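 Female athymic nude mice, 4–6 weeks old, 10 per group. About 2 × 10⁶ H1435 cells were implanted s.c. into the left flank. I.v. tail-vein doses (Dox-equivalent) were given on days 7, 14, 21, 56, 63 and 70 in 5% DMSO/95% D5W. At sacrifice, organs were fixed in 10% formalin for 24 h and paraffin-embedded. Sections were cut at 4 µm and stained with hematoxylin/eosin for microscopy.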

Data set [14] concerns Mus musculus. The data set is described as follows: Toxicity in athymic nude mouse xenografted with human NCI-H1435 cells expressing CES2 gene assessed as thickening of Bowman's capsule in glomerulus administered with six iv injection of 4 mg/kg by hematoxylin/eosin staining-based microscopy. The format is organism-based. Set-up: dose 4 mg/kg, route intravenous. The settings on record: in vivo. The procedure, abridged:
as §3

Data set [15] has as its system Mus musculus. The data set is described as follows: Toxicity in athymic nude mouse xenografted with human NCI-H1435 cells expressing CES2 gene assessed as vacuolar damage in ileum administered with six iv injection of 3 to 4 mg/kg by hematoxylin/eosin staining-based microscopy. The conditions noted are these: in vivo. Further details: dose 3-4 mg/kg, route intravenous. The format is organism-based. The method, boiled down: (§4)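 Kidney and ileum taken from the H1435 nude-mouse study (six i.v. injections). Formalin-fixed for 24 h, paraffin-embedded, and cut into 4 µm sections. Sections deparaffinized in xylene, rehydrated through an ethanol series, stained in Harris hematoxylin for 50 s with eosin, then dehydrated and mounted. Morphology assessed by microscopy.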

Data set [16] has as its system Mus musculus. In words: Toxicity in athymic nude mouse xenografted with human NCI-H1435 cells expressing CES2 gene assessed as inflammatory cell infiltration in ileum administered with six iv injection of 3 to 4 mg/kg by hematoxylin/eosin staining-based microscopy. The format is organism-based. Further details: dose 3-4 mg/kg, route intravenous. The conditions noted are these: in vivo. The procedure, abridged:
as §4

Data set [17] can be described thus: Metabolic stability in NOD/SCID mouse plasma up to 24 hrs by reverse-phase HPLC analysis. The format is ADME, cell-free. The settings on record: read-out: Stability. The method, boiled down:
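PPD from a 1 mM DMSO stock diluted 10 µL into 190 µL of plasma (healthy NOD/SCID mouse, or pooled human from 40 donors) at 37 °C; sampled at 0 and 24 h. Samples digested with proteinase K (2 mg/mL) for 4 h at 37 °C, then run on C18 reverse-phase HPLC with a triethylammonium acetate pH 6.0/acetonitrile gradient, detection at 480 nm.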

A further data set concerns NCI-H460. The data set is described as follows: Cytotoxicity against human H460 cells expressing CES2 gene.

As to `CCCCCOC(=O)Nc1ccc(COC(=O)N2CO[C@@H]3[C@H](C)O[C@@H](O[C@H]4C[C@](O)(C(=O)CO)Cc5c(O)c6c(c(O)c54)C(=O)c4c(OC)cccc4C6=O)C[C@@H]32)cc1`, the logIC50 in data set [1] is on record as -6.92; in the data set on HepG2 [2], -6.9. Further, the inhibition entry in the data set with HepG2 [3] and with NCI-H1435 [9] was “Active” throughout. In addition, the result in the data set with HepG2 [4] was Active. Also, the Activity result in the data set with Mus musculus [5] is given as “Non-toxic”; in the data set with Mus musculus [6], “Non-toxic”; in the data set on Mus musculus [8], “Non-toxic”; in the data set with Mus musculus [10], “Non-toxic”; in the data set with Mus musculus [11], “Non-toxic”; with Mus musculus [13], “Toxic”. Also, the Activity entry with Mus musculus [14] is “Toxic”; with Mus musculus [15] it was “Non-toxic”; with Mus musculus [16], “Non-toxic”. In addition, the mortality in data set [7] came out at 60%. Also, the result in the data set on NCI-H1435 [12] was inactive. The remaining at 24 h in data set [17] came to 16%. In addition, in the data set on NCI-H460, the GI50 (commonly the concentration at which growth is held to half of that of the control) was 447 nM.
